ChEMBL document CHEMBL1255475, “Mutant prevention concentrations of four carbapenems against gram-negative rods” (2010)
In brackets after ≈: the same amount, converted by molar mass.

Tests used:
Assay type in all cases: functional
[1] = test system: Klebsiella pneumoniae; experiment: Antibacterial activity against beta-lactamase-negative Klebsiella pneumoniae E362 assessed as mutant prevention concentration after overnight incubation
[2] = test system: Escherichia coli; experiment: Antibacterial activity against beta-lactamase-positive ESBL-positive Escherichia coli E459 incubated up to 7 days by agar dilution method; conditions: E459, 168 h
In short: (§1)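 MIC by CLSI agar dilution, with quality-control strains in each run. Beta-lactamase status was set by 30 μg cefazolin Kirby-Bauer disk diffusion. ESBL status was set by cefotaxime and ceftazidime disks (30 μg) with and without clavulanic acid (10 μg).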

[3] = test system: Klebsiella pneumoniae; experiment: Antibacterial activity against beta-lactamase-positive ESBL-negative Klebsiella pneumoniae E474 assessed as mutant prevention concentration after overnight incubation
In short: (§2)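 Overnight growth on blood trypticase soy agar (35°C, air) was resuspended in 0.9% saline and counted on drug-free Mueller-Hinton agar. […] Colonies were retested by agar dilution to confirm mutants. MPC was the lowest concentration preventing resistant-mutant growth.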

[4] = test system: Klebsiella pneumoniae; experiment: Antibacterial activity against beta-lactamase-positive ESBL-negative Klebsiella pneumoniae E480 incubated up to 7 days by agar dilution method; conditions: E480, 168 h
[5] = test system: Klebsiella pneumoniae; experiment: Antibacterial activity against beta-lactamase-positive ESBL-positive Klebsiella pneumoniae E457 assessed as mutant prevention concentration after overnight incubation; in short: as §2
[6] = test system: Klebsiella pneumoniae; experiment: Antibacterial activity against beta-lactamase-positive ESBL-positive Klebsiella pneumoniae E457 incubated up to 7 days by agar dilution method; conditions: E457, 168 h; in short: as §1
[7] = test system: Escherichia coli; experiment: Antibacterial activity against beta-lactamase-positive ESBL-negative Escherichia coli E412 incubated up to 7 days by agar dilution method; conditions: E412, 168 h; in short: as §1
[8] = test system: Escherichia coli; experiment: Antibacterial activity against beta-lactamase-positive ESBL-negative Escherichia coli E430 assessed as mutant prevention concentration after overnight incubation; in short: as §2
[9] = test system: Escherichia coli; experiment: Antibacterial activity against beta-lactamase-negative Escherichia coli E348 assessed as mutant prevention concentration after overnight incubation
[10] = test system: Klebsiella pneumoniae; experiment: Antibacterial activity against beta-lactamase-negative Klebsiella pneumoniae E418 assessed as mutant prevention concentration after overnight incubation; in short: as §2
[11] = test system: Klebsiella pneumoniae; experiment: Antibacterial activity against beta-lactamase-negative Klebsiella pneumoniae E419 assessed as mutant prevention concentration after overnight incubation; in short: as §2
[12] = test system: Klebsiella pneumoniae; experiment: Antibacterial activity against beta-lactamase-positive ESBL-negative Klebsiella pneumoniae E477 assessed as mutant prevention concentration after overnight incubation; in short: as §2
[13] = test system: Escherichia coli; experiment: Antibacterial activity against beta-lactamase-negative Escherichia coli E345 incubated up to 7 days by agar dilution method; conditions: E345, 168 h
[14] = test system: Escherichia coli; experiment: Antibacterial activity against beta-lactamase-negative Escherichia coli E409 […] by agar dilution method
[15] = test system: Escherichia coli; experiment: Antibacterial activity against beta-lactamase-negative Escherichia coli E408 assessed as mutant prevention concentration after overnight incubation
[16] = test system: Klebsiella pneumoniae; experiment: Antibacterial activity against beta-lactamase-positive ESBL-negative Klebsiella pneumoniae E507 assessed as mutant prevention concentration after overnight incubation; in short: as §2
[17] = test system: Escherichia coli; experiment: Antibacterial activity against beta-lactamase-positive ESBL-positive Escherichia coli E452 incubated up to 7 days by agar dilution method; conditions: E452, 168 h; in short: as §1
[18] = test system: Escherichia coli; experiment: Antibacterial activity against beta-lactamase-positive ESBL-negative Escherichia coli E483 assessed as mutant prevention concentration after overnight incubation; in short: as §2
[19] = test system: Escherichia coli; experiment: Antibacterial activity against beta-lactamase-positive ESBL-positive Escherichia coli E456 assessed as mutant prevention concentration after overnight incubation; in short: as §2
[20] = test system: Klebsiella pneumoniae; experiment: Antibacterial activity against beta-lactamase-negative Klebsiella pneumoniae E361 incubated up to 7 days by agar dilution method; conditions: E361, 168 h
[21] = test system: Escherichia coli; experiment: Antibacterial activity against beta-lactamase-positive ESBL-positive Escherichia coli E458 assessed as mutant prevention concentration after overnight incubation; in short: as §2
[22] = test system: Escherichia coli; experiment: Antibacterial activity against beta-lactamase-positive ESBL-positive Escherichia coli E446 assessed as mutant prevention concentration after overnight incubation; in short: as §2
[23] = test system: Klebsiella pneumoniae; experiment: Antibacterial activity against beta-lactamase-negative Klebsiella pneumoniae E360 assessed as mutant prevention concentration after overnight incubation
[24] = test system: Klebsiella pneumoniae; experiment: Antibacterial activity against beta-lactamase-positive ESBL-positive Klebsiella pneumoniae E453 assessed as mutant prevention concentration after overnight incubation; in short: as §2
[25] = test system: Escherichia coli; experiment: Antibacterial activity against beta-lactamase-positive ESBL-negative Escherichia coli E415 incubated up to 7 days by agar dilution method; conditions: E415, 168 h; in short: as §1
[26] = test system: Klebsiella pneumoniae; experiment: Antibacterial activity against beta-lactamase-negative Klebsiella pneumoniae E359 assessed as mutant prevention concentration after overnight incubation
[27] = test system: Klebsiella pneumoniae; experiment: Antibacterial activity against beta-lactamase-negative Klebsiella pneumoniae E360 incubated up to 7 days by agar dilution method; conditions: E360, 168 h
[28] = test system: Klebsiella pneumoniae; experiment: Antibacterial activity against beta-lactamase-positive ESBL-negative Klebsiella pneumoniae E480 assessed as mutant prevention concentration after overnight incubation; in short: as §2
[29] = test system: Escherichia coli; experiment: Antibacterial activity against beta-lactamase-positive ESBL-positive Escherichia coli E460 incubated up to 7 days by agar dilution method; conditions: E460, 168 h; in short: as §1
[30] = test system: Escherichia coli; experiment: Antibacterial activity against beta-lactamase-positive ESBL-positive Escherichia coli E451 assessed as mutant prevention concentration after overnight incubation; in short: as §2
[31] = test system: Klebsiella pneumoniae; experiment: Antibacterial activity against beta-lactamase-negative Klebsiella pneumoniae E420 assessed as mutant prevention concentration after overnight incubation; in short: as §2
[32] = test system: Escherichia coli; experiment: Antibacterial activity against beta-lactamase-negative Escherichia coli E425 assessed as mutant prevention concentration after overnight incubation
[33] = test system: Klebsiella pneumoniae; experiment: Antibacterial activity against beta-lactamase-positive ESBL-negative Klebsiella pneumoniae E479 assessed as mutant prevention concentration after overnight incubation; in short: as §2
[34] = test system: Klebsiella pneumoniae; experiment: Antibacterial activity against beta-lactamase-positive ESBL-negative Klebsiella pneumoniae E472 assessed as mutant prevention concentration after overnight incubation; in short: as §2
[35] = test system: Pseudomonas aeruginosa; experiment: Antibacterial activity against Pseudomonas aeruginosa P334 assessed as mutant prevention concentration after overnight incubation
[36] = test system: Pseudomonas aeruginosa; experiment: Antibacterial activity against Pseudomonas aeruginosa P337 assessed as mutant prevention concentration after overnight incubation
[37] = test system: Acinetobacter baumannii; experiment: Antibacterial activity against Acinetobacter baumannii A884 assessed as mutant prevention concentration after overnight incubation
[38] = test system: Acinetobacter baumannii; experiment: Antibacterial activity against Acinetobacter baumannii A908 assessed as mutant prevention concentration after overnight incubation
[39] = test system: Pseudomonas aeruginosa; experiment: Antibacterial activity against Pseudomonas aeruginosa P349 assessed as mutant prevention concentration after overnight incubation
[40] = test system: Pseudomonas aeruginosa; experiment: Antibacterial activity against Pseudomonas aeruginosa P370 assessed as mutant prevention concentration after overnight incubation
[41] = test system: Pseudomonas aeruginosa; experiment: Antibacterial activity against Pseudomonas aeruginosa P319 assessed as mutant prevention concentration after overnight incubation
[42] = test system: Pseudomonas aeruginosa; experiment: Antibacterial activity against Pseudomonas aeruginosa P369 assessed as mutant prevention concentration after overnight incubation
[43] = test system: Pseudomonas aeruginosa; experiment: Antibacterial activity against Pseudomonas aeruginosa P338 assessed as mutant prevention concentration after overnight incubation
[44] = test system: Acinetobacter baumannii; experiment: Antibacterial activity against Acinetobacter baumannii A894 assessed as mutant prevention concentration after overnight incubation
[45] = test system: Acinetobacter baumannii; experiment: Antibacterial activity against Acinetobacter baumannii A912 assessed as mutant prevention concentration after overnight incubation
[46] = test system: Acinetobacter baumannii; experiment: Antibacterial activity against Acinetobacter baumannii A890 assessed as mutant prevention concentration after overnight incubation
[47] = test system: Acinetobacter baumannii; experiment: Antibacterial activity against Acinetobacter baumannii A901 assessed as mutant prevention concentration after overnight incubation

Compound: C[C@@H](O)[C@H]1C(=O)N2C(C(=O)O)=C(S[C@@H]3CN[C@H](C(=O)Nc4cccc(C(=O)O)c4)C3)[C@H](C)[C@H]12
- MPC [1]: 0.06 µg/mL
- MIC [2]: 0.03 µg/mL (≈ 0.0631 µM)
- MPC [3]: 32 µg/mL
- MIC [4]: 8 µg/mL (≈ 16.8 µM)
- MPC [5]: 0.125 µg/mL
- MIC [6]: 0.03 µg/mL (≈ 0.0631 µM)
- MIC [7]: 0.06 µg/mL (≈ 0.126 µM)
- MPC [8]: >0.5 µg/mL
- MPC [9]: 0.03 µg/mL
- MPC [10]: 0.125 µg/mL
- MPC [11]: 0.03 µg/mL
- MPC [12]: 32 µg/mL
- MIC [13]: 0.008 µg/mL (≈ 0.0168 µM)
- MIC [14]: 0.016 µg/mL (≈ 0.0336 µM)
- MPC [15]: 0.06 µg/mL
- MPC [16]: 64 µg/mL
- MIC [17]: 0.03 µg/mL (≈ 0.0631 µM)
- MPC [18]: 64 µg/mL
- MPC [19]: 2 µg/mL
- MIC [20]: 0.016 µg/mL (≈ 0.0336 µM)
- MPC [21]: 0.5 µg/mL
- MPC [22]: 1 µg/mL
- MPC [23]: 0.03 µg/mL
- MPC [24]: 1 µg/mL
- MIC [25]: 0.125 µg/mL (≈ 0.263 µM)
- MPC [26]: 0.03 µg/mL
- MIC [27]: 0.008 µg/mL (≈ 0.0168 µM)
- MPC [28]: 32 µg/mL
- MIC [29]: 0.125 µg/mL (≈ 0.263 µM)
- MPC [30]: 1 µg/mL
- MPC [31]: 0.03 µg/mL
- MPC [32]: 0.03 µg/mL
- MPC [33]: 64 µg/mL
- MPC [34]: 64 µg/mL

Compound: C[C@@H](O)[C@H]1C(=O)N2C(C(=O)O)=C(S[C@@H]3CN[C@H](CNS(N)(=O)=O)C3)[C@H](C)[C@H]12 [DORIPENEM]
- MPC [1]: 0.125 µg/mL
- MIC [2]: 0.03 µg/mL (≈ 0.0713 µM)
- MPC [3]: 32 µg/mL
- MPC [35]: >2 µg/mL
- MIC [4]: 2 µg/mL (≈ 4.76 µM)
- MPC [5]: 0.125 µg/mL
- MIC [6]: 0.06 µg/mL (≈ 0.143 µM)
- MIC [7]: 0.03 µg/mL (≈ 0.0713 µM)
- MPC [8]: 0.125 µg/mL
- MPC [36]: 8 µg/mL
- MPC [37]: 4 µg/mL
- MPC [9]: 0.06 µg/mL
- MPC [10]: 0.25 µg/mL
- MPC [11]: 0.25 µg/mL
- MPC [38]: 1 µg/mL
- MPC [12]: >64 µg/mL
- MIC [13]: 0.03 µg/mL (≈ 0.0713 µM)
- MIC [14]: 0.03 µg/mL (≈ 0.0713 µM)
- MPC [15]: 0.06 µg/mL
- MPC [16]: >64 µg/mL
- MPC [39]: 8 µg/mL
- MIC [17]: 0.03 µg/mL (≈ 0.0713 µM)
- MPC [40]: 4 µg/mL
- MPC [18]: 2 µg/mL
- MPC [19]: 0.25 µg/mL
- MIC [20]: 0.06 µg/mL (≈ 0.143 µM)
- MPC [21]: 0.06 µg/mL
- MPC [41]: 8 µg/mL
- MPC [22]: 0.125 µg/mL
- MPC [23]: 0.125 µg/mL
- MPC [24]: 0.125 µg/mL
- MIC [25]: 0.03 µg/mL (≈ 0.0713 µM)
- MPC [42]: 2 µg/mL
- MPC [26]: 0.125 µg/mL
- MPC [43]: 4 µg/mL
- MIC [27]: 0.06 µg/mL (≈ 0.143 µM)
- MPC [44]: 2 µg/mL
- MPC [45]: 8 µg/mL
- MPC [28]: 8 µg/mL
- MIC [29]: 0.03 µg/mL (≈ 0.0713 µM)
- MPC [46]: 1 µg/mL
- MPC [30]: 0.06 µg/mL
- MPC [47]: 8 µg/mL
- MPC [31]: 0.06 µg/mL
- MPC [32]: 0.06 µg/mL
- MPC [33]: >64 µg/mL
- MPC [34]: 64 µg/mL

Compound: C[C@@H](O)[C@H]1C(=O)N2C(C(=O)O)=C(SCCNC=N)C[C@H]12 [IMIPENEM ANHYDROUS]
- MPC [1]: 1 µg/mL
- MPC [3]: 16 µg/mL
- MPC [35]: 16 µg/mL
- MPC [5]: 0.5 µg/mL
- MPC [8]: 2 µg/mL
- MPC [36]: 16 µg/mL
- MPC [37]: 4 µg/mL
- MPC [9]: 0.5 µg/mL
- MPC [10]: 4 µg/mL
- MPC [11]: 1 µg/mL
- MPC [38]: 1 µg/mL
- MPC [12]: 32 µg/mL
- MPC [15]: 1 µg/mL
- MPC [16]: 64 µg/mL
- MPC [39]: 32 µg/mL
- MPC [40]: 16 µg/mL
- MPC [18]: 4 µg/mL
- MPC [19]: 1 µg/mL
- MPC [21]: 0.5 µg/mL
- MPC [41]: 32 µg/mL
- MPC [22]: 2 µg/mL
- MPC [23]: 1 µg/mL
- MPC [24]: 0.5 µg/mL
- MPC [42]: 32 µg/mL
- MPC [26]: 1 µg/mL
- MPC [43]: 16 µg/mL
- MPC [44]: 1 µg/mL
- MPC [45]: 4 µg/mL
- MPC [28]: >16 µg/mL
- MPC [46]: 1 µg/mL
- MPC [30]: 0.5 µg/mL
- MPC [47]: 8 µg/mL
- MPC [31]: 0.25 µg/mL
- MPC [32]: 0.5 µg/mL
- MPC [33]: 32 µg/mL
- MPC [34]: 32 µg/mL
